What was measured:
[1] = In vitro inhibition of UDP-[3H]-GlcNAc import into the lumen of the Golgi membranes from rabbit liver homogenate.; assay type: functional, tissue-based, Oryctolagus cuniculus
Procedure, shortened: (§1)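 Golgi-enriched membranes from rabbit liver homogenate incubated with 1 μM UDP-[³H]GlcNAc plus a range of inhibitor concentrations. Import into the lumen was measured by filtration under initial-velocity conditions, after 90 s at 25 °C, where uptake is linear with time. IC50 and standard deviation were obtained by curve fitting. For UDP, assays included 2 mM EDTA.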

[2] = The compound was tested for extent of UDP-[3H]-GlcNAc accumulation into the lumen of the Golgi membranes.; assay type: functional, Oryctolagus cuniculus
Procedure, shortened: (§2)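 Rabbit liver Golgi-enriched membranes were incubated as in the import assay with 1 μM UDP-[³H]GlcNAc and varied inhibitor concentrations. Uptake was allowed to reach equilibrium (20–30 min) before membrane-associated label was measured by filtration. 1 mM AMP-PNP was added to limit UDP-GlcNAc degradation. IC50 was derived by curve fitting; values are averages of at least three independent measurements.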

[3] = Inhibitory concentration at which there is accumulation of UDP-[3H]-GlcNAc in the lumen of the Golgi membranes.; assay type: functional, cell membranes, Oryctolagus cuniculus; procedure, shortened: as §2
[4] = (§3) The compound was tested for inhibition of the rate of 1 uM UDP-[3H]-GlcNAc import into the lumen of the Golgi membranes.; assay type: functional, Oryctolagus cuniculus; procedure, shortened: as §1
[5] = The compound was tested for extent of 1 uM UDP-[3H]-GlcNAc accumulation into the lumen of the Golgi membranes from rabbit liver homogenate; assay type: functional, tissue-based, Oryctolagus cuniculus; procedure, shortened: as §2
Oryctolagus cuniculus = species: Oryctolagus cuniculus; test: as §3; assay type: functional

Row | Structure (SMILES) | IC50 [1] [µM] | IC50 [2] [µM] | IC50 [3] [µM] | other results
1 | O=c1[nH]c(=O)n(C2CC(F)C(COP(=O)(O)O)O2)cc1Cl (stereo unspecified) | 9 | 4 |  | 
2 | Cc1cn([C@H]2CC[C@@H](COP(=O)(O)O)O2)c(=O)[nH]c1=O | 9 |  |  | 
3 | Cc1cn([C@H]2C[C@H](N=[N+]=[N-])[C@@H](COP(=O)(O)O)O2)c(=O)[nH]c1=O (stereo in doubt; form 1) [AZIDOTHYMIDINE MONOPHOSPHATE] | 7 | 5 | 5 | 
4 | Cc1cn([C@H]2C[C@H](N=[N+]=[N-])[C@@H](COP(=O)(O)O)O2)c(=O)[nH]c1=O (stereo in doubt; form 2) [AZIDOTHYMIDINE MONOPHOSPHATE] | 85 | > 100 | > 100 | 
5 | Cc1cn(COCCOP(=O)(O)O)c(=O)[nH]c1=O | > 100 | > 100 | > 100 | 
6 | O=c1ccn([C@H]2C[C@H](O)[C@@H](COP(=O)(O)O)O2)c(=O)[nH]1 [DEOXYURIDINE MONOPHOSPHATE] | 8 |  |  | 
7 | N[C@H]1[C@@H](OP(=O)(O)OP(=O)(O)OC[C@H]2O[C@@H](n3ccc(=O)[nH]c3=O)[C@H](O)[C@@H]2O)O[C@H](CO)[C@H](O)[C@@H]1O [URACIL DIPHOSPHATE GALACTOSAMINE] |  |  |  | IC50 [4]: 40 µM
8 | O=c1[nH]c(=O)n([C@H]2C[C@H](O)[C@@H](COP(=O)(O)O)O2)cc1/C=C/Br |  |  |  | IC50 [4]: 5 µM
9 | CC(=O)N[C@H]1[C@H]([C@H](O)[C@H](O)CO)O[C@](OP(=O)(O)OC[C@H]2O[C@@H](n3ccc(N)nc3=O)[C@H](O)[C@@H]2O)(C(=O)O)C[C@@H]1O | > 50 |  | 35 | 
10 | N[C@H]1[C@@H](OP(=O)(O)OP(=O)(O)OC[C@H]2O[C@@H](n3ccc(=O)[nH]c3=O)[C@H](O)[C@@H]2O)O[C@H](CO)[C@@H](O)[C@@H]1O [URACIL DIPHOSPHATE GLUCOSAMINE] |  |  | > 40 | IC50 [4]: 7 µM
11 | Cc1cn([C@H]2CC[C@H](COP(=O)(O)O)O2)c(=O)[nH]c1=O | > 200 |  |  | 
12 | CCCc1cn([C@H]2C[C@H](O)[C@@H](COP(=O)(O)O)O2)c(=O)[nH]c1=O |  |  |  | IC50 [4]: 100 µM
13 | O=c1[nH]c(=O)n(C2CSC(COP(=O)(O)O)O2)cc1F (stereo unspecified) | 18 | 35 |  | 
14 | CC(=O)N[C@@H]1[C@H](OP(=O)(O)OP(=O)(O)OC[C@H]2O[C@@H](n3ccc(=O)[nH]c3=O)[C@H](O)[C@@H]2O)O[C@@H](CO)[C@H](O)[C@H]1O |  |  | 4 | Km (Oryctolagus cuniculus): 2 µM; IC50 [4]: 7 µM

Continued, in another order:

Row | IC50 [1] [µM] | IC50 [2] [µM] | IC50 [3] [µM] | Structure (SMILES) | other results
15 | > 200 |  |  | Cc1cn([C@@H]2O[C@H](COP(=O)(O)O)[C@@H](O)[C@@H]2F)c(=O)[nH]c1=O | 
16 | 1.5 |  |  | Cc1cn(C2CC(F)C(COP(=O)(O)O)O2)c(=O)[nH]c1=O (stereo unspecified) | 
17 | > 40 | > 40 |  | CC#Cc1cn([C@H]2C[C@H](O)[C@@H](COP(=O)(O)O)O2)c(=O)[nH]c1=O | 
18 | 3.5 | 5 |  | CCc1cn(C2O[C@H](COP(=O)(O)O)[C@@H](O)[C@@H]2O)c(=O)[nH]c1=O (stereo partly specified) | 
19 | 10 |  |  | Nc1ccn([C@@H]2O[C@H](COP(=O)(O)O)[C@@H](O)[C@H]2O)c(=O)n1 (stereo in doubt; form 2) | 
20 | 11 |  |  | O=c1ccn([C@@H]2O[C@H](COP(=O)(O)O)[C@@H](O)[C@H]2F)c(=O)[nH]1 | 
21 | > 100 |  |  | Nc1ccn([C@@H]2O[C@H](COP(=O)(O)O)[C@@H](O)[C@H]2O)c(=O)n1 (stereo in doubt; form 1) | 
22 | 8 | 4 | 4 | O=c1ccn(C2O[C@H](COP(=O)(O)O)[C@@H](O)[C@@H]2O)c(=O)[nH]1 (stereo partly specified) | 
23 | 10 |  | 11 | Cc1cn([C@H]2C[C@H](O)[C@@H](COP(=O)(O)O)O2)c(=O)[nH]c1=O [THYMIDINE MONOPHOSPHATE] | IC50 [5]: 11 µM

Source: ChEMBL document CHEMBL1129244, “Inhibition of UDP-N-acetylglucosamine import into Golgi membranes by nucleoside monophosphates” (J Med Chem, 1996)
